Measurements published in ChEMBL document CHEMBL1142697, “Beta-lactam screening by specific residues of the OmpF eyelet” (2005).

How the values were obtained:
Klebsiella aerogenes [1] = assay: Mean lysis diameter was measured against Enterobacter aerogenes EA289 with D121A mutation by standard disk diffusion method on MH agar; assay type: functional
Outline: (§1)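 Porin-deficient, β-lactamase-producing Enterobacter aerogenes EA289 carrying plasmid-borne wild-type OmpF, D113A or D121A. Grown in LB at 37 °C with gentle shaking, with kanamycin (50 µg/mL) or IPTG (1 mM); porin expression checked. Disk diffusion: 3 mL MH broth culture (10^7 bacteria/mL) spread on MH agar, antibiotic disks applied, inhibition diameter (mm) after 24 h at 37 °C. Mean of 3–5 experiments, versus the wild-type OmpF strain.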

Klebsiella aerogenes [2] = assay: Mean lysis diameter of porin deficient Enterobacter aerogenes EA289 by standard disk diffusion method on MH agar; assay type: functional
Outline: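 Porin-deficient, β-lactamase-expressing E. aerogenes EA289 is grown in Luria Bertani broth at 37 °C with gentle shaking. An MH broth culture at 10^7 bacteria/mL is spread on MH agar and antibiotic-loaded disks are applied. The inhibition diameter (mm) around each disk is read after 24 h at 37 °C, averaged over three to five experiments.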

Klebsiella aerogenes [3] = assay: Mean lysis diameter of Enterobacter aerogenes EA289 with D113A mutation by standard disk diffusion method on MH agar; assay type: functional; outline: as §1
Klebsiella aerogenes [4] = assay: Mean lysis diameter of wild type Enterobacter aerogenes EA289 with OmpF by standard disk diffusion method on MH agar; assay type: functional
Outline: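 EA289 is transformed with a plasmid encoding wild-type OmpF and grown in LB at 37 °C with gentle shaking, with kanamycin (50 µg/mL) or IPTG (1 mM) as needed to keep the plasmid. OmpF expression level is checked. For the disk diffusion test, MH broth culture (10^7 bacteria/mL) is spread on MH agar with antibiotic disks. Zone diameter (mm) is read after 24 h at 37 °C, mean of 3–5 experiments.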

Escherichia coli [5] = assay: Bacterial susceptibility induced by D113 mutation in Escherichia coli OmpF; assay type: functional, organism-based; outline: as §1
Escherichia coli [6] = assay: Bacterial susceptibility induced by D121 mutation in Escherichia coli OmpF; assay type: functional, organism-based; outline: as §1

| Compound | Lysis diameter (Klebsiella aerogenes [1]) | Lysis diameter (Klebsiella aerogenes [2]) | Lysis diameter (Klebsiella aerogenes [3]) | Lysis diameter (Klebsiella aerogenes [4]) | Susceptibility (Escherichia coli [5]) | Susceptibility (Escherichia coli [6]) |
| --- | --- | --- | --- | --- | --- | --- |
| CC1(C)S[C@@H]2[C@H](NC(=O)[C@H](N)c3ccccc3)C(=O)N2[C@H]1C(=O)O [AMPICILLIN] | 7 mm | 6 mm | 16 mm | 6 mm | – | – |
| CO/N=C(\C(=O)N[C@@H]1C(=O)N2C(C(=O)[O-])=C(C[N+]3(C)CCCC3)CS[C@H]12)c1csc(N)n1 [CEFEPIME] | 29 mm | 19 mm | 30 mm | 27 mm | +/- | +/- |
| CO/N=C(\C(=O)N[C@@H]1C(=O)N2C(C(=O)[O-])=C(C[n+]3cccc4c3CCC4)CS[C@H]12)c1csc(N)n1 [CEFPIROME] | 31 mm | 19 mm | 31 mm | 26 mm | – | – |
| CC(C)(O/N=C(\C(=O)N[C@@H]1C(=O)N2C(C(=O)[O-])=C(C[n+]3ccccc3)CS[C@H]12)c1csc(N)n1)C(=O)O [CEFTAZIDIME] | 15 mm | 8 mm | 20 mm | 11 mm | – | – |
| CO[C@@]1(NC(=O)Cc2cccs2)C(=O)N2C(C(=O)O)=C(COC(N)=O)CS[C@@H]21 [CEFOXITIN] | 12 mm | 6 mm | 16 mm | 7 mm | – | – |
| CO/N=C(\C(=O)N[C@@H]1C(=O)N2C(C(=O)O)=C(COC(C)=O)CS[C@H]12)c1csc(N)n1 [CEFOTAXIME] | 18 mm | 15 mm | 23 mm | 17 mm | – | – |
